Data taken from ChEMBL document CHEMBL4622928, “Discovery of 5-(4-methylpiperazin-1-yl)-2-nitroaniline derivatives as a new class of SIRT6 inhibitors” (Bioorg Med Chem Lett, 2020).

Tests used:
[1] = molecular target: T1, Polyamine deacetylase HDAC10 (Homo sapiens, UniProt Q969S8); assay: Inhibition of HDAC10 (unknown origin)
T1 sequence (Q969S8 whole entry): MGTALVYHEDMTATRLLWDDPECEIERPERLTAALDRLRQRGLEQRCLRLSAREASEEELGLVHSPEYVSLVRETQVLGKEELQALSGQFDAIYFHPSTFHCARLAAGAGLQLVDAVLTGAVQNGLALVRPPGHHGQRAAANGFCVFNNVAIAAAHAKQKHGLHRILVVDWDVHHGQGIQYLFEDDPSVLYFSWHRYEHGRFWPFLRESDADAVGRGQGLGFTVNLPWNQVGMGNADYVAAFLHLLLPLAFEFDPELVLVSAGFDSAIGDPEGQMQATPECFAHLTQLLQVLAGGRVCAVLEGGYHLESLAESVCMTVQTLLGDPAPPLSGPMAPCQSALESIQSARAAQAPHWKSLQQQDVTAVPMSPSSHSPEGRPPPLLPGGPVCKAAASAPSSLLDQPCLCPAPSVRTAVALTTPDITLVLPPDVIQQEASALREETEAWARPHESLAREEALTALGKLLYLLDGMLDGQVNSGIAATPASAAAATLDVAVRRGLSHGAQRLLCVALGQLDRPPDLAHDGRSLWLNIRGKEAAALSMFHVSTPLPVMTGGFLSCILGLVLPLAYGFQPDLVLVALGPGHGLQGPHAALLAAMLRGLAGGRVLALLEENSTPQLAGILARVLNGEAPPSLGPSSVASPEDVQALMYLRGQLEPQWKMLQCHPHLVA
Method in brief: (§1)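 Each deacetylase was run in a Fluor de Lys (FDL) fluorogenic deacetylation assay as a selectivity screen, with compound tested at concentrations up to 200 μM. IC50 was estimated from the dose-response.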

[2] = molecular target: T2, NAD-dependent protein deacylase sirtuin-6 (Homo sapiens, UniProt Q8N6T7); assay: Binding affinity to SIRT6 (unknown origin) by surface plasmon resonance assay
T2 sequence (Q8N6T7 whole entry): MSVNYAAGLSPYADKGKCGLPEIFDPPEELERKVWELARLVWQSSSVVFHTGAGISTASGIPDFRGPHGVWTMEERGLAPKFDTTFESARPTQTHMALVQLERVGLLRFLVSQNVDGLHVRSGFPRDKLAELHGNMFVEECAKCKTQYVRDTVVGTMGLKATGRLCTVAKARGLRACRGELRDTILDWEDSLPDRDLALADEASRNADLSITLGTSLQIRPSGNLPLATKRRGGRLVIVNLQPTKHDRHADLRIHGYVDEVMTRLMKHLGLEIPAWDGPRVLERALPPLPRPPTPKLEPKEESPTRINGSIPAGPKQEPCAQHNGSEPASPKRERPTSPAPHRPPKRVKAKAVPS

[3] = Toxicity in mouse assessed as effect on body weight; settings: in vivo
Method in brief: (§2)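 Normal (non-diabetic) mice were dosed, and blood glucose and body weight were tracked over the study.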

Histone deacetylase 11 = molecular target: T3, Histone deacetylase 11 (Homo sapiens, UniProt Q96DB2); assay: Inhibition of HDAC11 (unknown origin); method in brief: as §1
T3 sequence (Q96DB2 whole entry): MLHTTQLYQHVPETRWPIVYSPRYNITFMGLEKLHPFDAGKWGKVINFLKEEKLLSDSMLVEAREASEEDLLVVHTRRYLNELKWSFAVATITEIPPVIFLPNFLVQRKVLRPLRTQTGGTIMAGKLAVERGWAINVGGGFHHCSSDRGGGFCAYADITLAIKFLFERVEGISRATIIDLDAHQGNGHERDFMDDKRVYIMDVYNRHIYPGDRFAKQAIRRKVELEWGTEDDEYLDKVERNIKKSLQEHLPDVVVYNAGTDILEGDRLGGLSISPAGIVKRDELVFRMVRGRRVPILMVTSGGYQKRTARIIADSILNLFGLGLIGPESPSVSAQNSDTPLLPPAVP

Histone deacetylase 1 = Histone deacetylase 1 (Homo sapiens, UniProt Q13547); assay: Inhibition of HDAC1 (unknown origin); method in brief: as §1
Histone deacetylase 1, sequence (Q13547 whole entry): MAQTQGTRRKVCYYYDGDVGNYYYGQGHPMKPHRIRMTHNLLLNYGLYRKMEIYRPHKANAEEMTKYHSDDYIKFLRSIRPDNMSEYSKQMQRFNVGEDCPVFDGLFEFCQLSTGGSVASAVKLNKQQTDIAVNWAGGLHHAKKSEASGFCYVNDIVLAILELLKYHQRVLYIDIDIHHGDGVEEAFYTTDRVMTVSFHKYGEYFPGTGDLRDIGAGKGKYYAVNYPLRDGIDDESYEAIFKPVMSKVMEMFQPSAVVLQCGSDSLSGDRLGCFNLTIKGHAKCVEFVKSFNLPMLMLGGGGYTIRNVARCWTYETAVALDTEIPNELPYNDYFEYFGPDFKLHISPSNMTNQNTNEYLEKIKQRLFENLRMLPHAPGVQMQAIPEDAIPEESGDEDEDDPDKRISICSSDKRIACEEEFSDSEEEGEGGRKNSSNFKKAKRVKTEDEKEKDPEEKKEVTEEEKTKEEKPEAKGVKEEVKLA

Histone deacetylase 9 = Histone deacetylase 9 (Homo sapiens, UniProt Q9UKV0); assay: Inhibition of HDAC9 (unknown origin); method in brief: as §1
Histone deacetylase 9, sequence (Q9UKV0 whole entry): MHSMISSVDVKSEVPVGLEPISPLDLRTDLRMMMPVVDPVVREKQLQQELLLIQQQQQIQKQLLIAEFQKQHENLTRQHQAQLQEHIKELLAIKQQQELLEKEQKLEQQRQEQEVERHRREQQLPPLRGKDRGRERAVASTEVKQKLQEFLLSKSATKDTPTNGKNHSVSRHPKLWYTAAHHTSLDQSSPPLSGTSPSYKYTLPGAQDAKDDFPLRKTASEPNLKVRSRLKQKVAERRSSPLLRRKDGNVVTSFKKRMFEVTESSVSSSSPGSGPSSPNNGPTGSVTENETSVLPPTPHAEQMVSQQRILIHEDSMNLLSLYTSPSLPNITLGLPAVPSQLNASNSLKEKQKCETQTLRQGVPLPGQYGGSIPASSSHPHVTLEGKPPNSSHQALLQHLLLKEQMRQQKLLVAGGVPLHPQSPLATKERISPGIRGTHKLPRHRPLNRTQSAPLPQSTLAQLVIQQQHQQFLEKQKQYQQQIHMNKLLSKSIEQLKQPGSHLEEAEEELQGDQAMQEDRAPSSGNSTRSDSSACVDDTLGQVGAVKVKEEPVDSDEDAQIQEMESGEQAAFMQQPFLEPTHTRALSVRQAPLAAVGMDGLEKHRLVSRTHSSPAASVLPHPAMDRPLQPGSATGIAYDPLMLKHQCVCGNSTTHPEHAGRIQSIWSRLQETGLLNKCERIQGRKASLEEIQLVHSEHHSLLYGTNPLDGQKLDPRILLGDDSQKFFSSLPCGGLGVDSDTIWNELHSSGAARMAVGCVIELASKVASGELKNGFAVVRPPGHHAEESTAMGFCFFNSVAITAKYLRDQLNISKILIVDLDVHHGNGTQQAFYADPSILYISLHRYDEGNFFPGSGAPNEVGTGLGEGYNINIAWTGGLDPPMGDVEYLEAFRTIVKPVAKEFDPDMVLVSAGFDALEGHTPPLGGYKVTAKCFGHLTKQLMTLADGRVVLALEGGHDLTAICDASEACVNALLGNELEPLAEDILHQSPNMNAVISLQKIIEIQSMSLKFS

[4] = molecular target: T4, NAD-dependent protein deacetylase sirtuin-2 (Homo sapiens, UniProt Q8IXJ6); assay: Inhibition of SIRT2 (unknown origin); method in brief: as §1
T4 sequence (Q8IXJ6 whole entry): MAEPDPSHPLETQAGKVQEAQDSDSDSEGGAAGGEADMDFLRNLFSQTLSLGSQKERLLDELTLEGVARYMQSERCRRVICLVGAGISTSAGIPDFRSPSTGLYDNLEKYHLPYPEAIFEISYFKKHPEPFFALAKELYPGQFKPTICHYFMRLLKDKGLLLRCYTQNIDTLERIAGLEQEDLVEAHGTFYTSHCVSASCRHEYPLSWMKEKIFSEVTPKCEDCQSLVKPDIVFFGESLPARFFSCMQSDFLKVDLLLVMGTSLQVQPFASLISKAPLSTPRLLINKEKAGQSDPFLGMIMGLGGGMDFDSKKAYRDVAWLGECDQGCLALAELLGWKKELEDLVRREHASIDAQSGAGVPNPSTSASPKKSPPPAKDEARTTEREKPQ

BXPC-3 = assay: Upregulation of GLUT1 expression in human BxPC3 cells measured after 72 hrs by Western blot analysis; format: functional, cell-based
Method in brief: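 BxPC-3 cells were exposed to 1.25, 2.5, 5 and 10 μM compound for 72 h. GLUT1 protein was then detected by western blot, with α-tubulin as loading control.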

[5] = molecular target: T2, NAD-dependent protein deacylase sirtuin-6; assay: Binding affinity to SIRT6 (unknown origin) assessed as change in melting temperature at 40 uM by differential scanning fluorimetry
Histone deacetylase 8 = molecular target: T5, Histone deacetylase 8 (Homo sapiens, UniProt Q9BY41); assay: Inhibition of HDAC8 (unknown origin); method in brief: as §1
T5 sequence (Q9BY41 whole entry): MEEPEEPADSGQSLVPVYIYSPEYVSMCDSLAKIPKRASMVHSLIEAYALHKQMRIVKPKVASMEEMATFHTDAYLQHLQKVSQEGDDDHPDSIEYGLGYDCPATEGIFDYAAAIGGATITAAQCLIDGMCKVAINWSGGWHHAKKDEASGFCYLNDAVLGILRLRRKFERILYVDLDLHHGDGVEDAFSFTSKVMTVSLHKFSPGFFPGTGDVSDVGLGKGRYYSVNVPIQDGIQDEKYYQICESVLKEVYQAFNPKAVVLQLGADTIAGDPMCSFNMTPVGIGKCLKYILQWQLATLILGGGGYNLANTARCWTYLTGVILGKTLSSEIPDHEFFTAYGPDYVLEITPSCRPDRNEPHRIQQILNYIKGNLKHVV

Histone deacetylase 5 = Histone deacetylase 5 (Homo sapiens, UniProt Q9UQL6); assay: Inhibition of HDAC5 (unknown origin); method in brief: as §1
Histone deacetylase 5, sequence (Q9UQL6 whole entry): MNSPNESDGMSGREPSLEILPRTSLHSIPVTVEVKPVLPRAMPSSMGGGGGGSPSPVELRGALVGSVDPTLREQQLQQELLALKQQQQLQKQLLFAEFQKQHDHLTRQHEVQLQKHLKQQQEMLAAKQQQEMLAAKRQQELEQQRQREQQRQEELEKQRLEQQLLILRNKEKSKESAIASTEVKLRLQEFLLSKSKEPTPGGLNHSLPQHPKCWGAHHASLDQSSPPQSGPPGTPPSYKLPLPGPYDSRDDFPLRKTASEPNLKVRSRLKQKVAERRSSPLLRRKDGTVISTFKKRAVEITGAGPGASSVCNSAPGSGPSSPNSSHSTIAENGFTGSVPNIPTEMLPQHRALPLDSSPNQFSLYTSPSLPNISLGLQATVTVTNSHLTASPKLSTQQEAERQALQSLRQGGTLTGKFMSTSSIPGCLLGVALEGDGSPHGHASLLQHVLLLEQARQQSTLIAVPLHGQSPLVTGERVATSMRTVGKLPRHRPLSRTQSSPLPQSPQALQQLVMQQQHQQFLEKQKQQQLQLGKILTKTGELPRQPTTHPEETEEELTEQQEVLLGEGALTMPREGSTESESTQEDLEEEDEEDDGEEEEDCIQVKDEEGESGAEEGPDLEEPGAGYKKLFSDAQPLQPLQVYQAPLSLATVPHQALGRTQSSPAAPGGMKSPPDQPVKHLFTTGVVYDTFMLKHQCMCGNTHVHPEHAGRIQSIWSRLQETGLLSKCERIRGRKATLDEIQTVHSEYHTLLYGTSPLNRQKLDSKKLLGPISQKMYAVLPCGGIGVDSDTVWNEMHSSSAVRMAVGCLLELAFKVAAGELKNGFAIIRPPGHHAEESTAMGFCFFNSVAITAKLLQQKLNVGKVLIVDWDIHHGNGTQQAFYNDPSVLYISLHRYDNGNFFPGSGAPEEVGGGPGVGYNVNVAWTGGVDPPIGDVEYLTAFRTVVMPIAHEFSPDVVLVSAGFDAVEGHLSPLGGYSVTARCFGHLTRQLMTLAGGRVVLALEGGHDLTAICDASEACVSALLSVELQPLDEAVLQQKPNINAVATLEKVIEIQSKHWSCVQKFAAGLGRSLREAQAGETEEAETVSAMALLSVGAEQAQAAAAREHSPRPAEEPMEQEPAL

Histone deacetylase 4 = Histone deacetylase 4 (Homo sapiens, UniProt P56524); assay: Inhibition of HDAC4 (unknown origin); method in brief: as §1
Histone deacetylase 4, sequence (P56524 whole entry): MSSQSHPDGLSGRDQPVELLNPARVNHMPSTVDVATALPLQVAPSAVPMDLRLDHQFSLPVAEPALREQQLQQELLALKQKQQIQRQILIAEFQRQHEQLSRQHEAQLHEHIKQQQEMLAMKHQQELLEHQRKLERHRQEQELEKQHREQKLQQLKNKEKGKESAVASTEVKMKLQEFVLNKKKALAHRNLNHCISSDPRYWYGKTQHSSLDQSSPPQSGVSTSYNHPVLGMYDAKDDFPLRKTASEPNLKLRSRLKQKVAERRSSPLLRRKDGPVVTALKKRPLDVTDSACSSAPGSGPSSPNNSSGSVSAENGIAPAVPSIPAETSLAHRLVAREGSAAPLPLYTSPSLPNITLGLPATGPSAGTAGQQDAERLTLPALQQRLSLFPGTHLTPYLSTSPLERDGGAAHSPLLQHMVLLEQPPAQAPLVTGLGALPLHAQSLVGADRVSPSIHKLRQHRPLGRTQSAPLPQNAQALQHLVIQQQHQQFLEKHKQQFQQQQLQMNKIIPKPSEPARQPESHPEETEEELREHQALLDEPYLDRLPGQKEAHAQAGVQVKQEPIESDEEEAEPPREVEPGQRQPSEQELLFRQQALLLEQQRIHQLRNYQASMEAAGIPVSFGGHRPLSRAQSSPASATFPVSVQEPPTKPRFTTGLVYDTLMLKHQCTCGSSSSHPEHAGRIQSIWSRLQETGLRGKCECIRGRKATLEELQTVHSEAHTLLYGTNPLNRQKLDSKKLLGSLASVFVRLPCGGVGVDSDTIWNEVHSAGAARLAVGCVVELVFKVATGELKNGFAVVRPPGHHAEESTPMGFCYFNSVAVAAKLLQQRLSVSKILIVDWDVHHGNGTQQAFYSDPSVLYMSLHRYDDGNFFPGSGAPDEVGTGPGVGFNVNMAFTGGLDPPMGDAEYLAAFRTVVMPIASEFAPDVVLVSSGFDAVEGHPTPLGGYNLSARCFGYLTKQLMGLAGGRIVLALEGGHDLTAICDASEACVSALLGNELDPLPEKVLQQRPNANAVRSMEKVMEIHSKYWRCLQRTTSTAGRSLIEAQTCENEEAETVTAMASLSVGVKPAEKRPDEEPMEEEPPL

[6] = Toxicity in mouse assessed as change in blood glucose level; method in brief: as §2

**Q.** Which IC50 [1] does the source give for `CN1CCN(c2ccc([N+](=O)[O-])c(N)c2)CC1` here?
**A.** > 200 µM

**Q.** What about the Kd [2] of the same compound?
**A.** 9.76 µM

**Q.** And the Activity [3]?
**A.** Non-Toxic

**Q.** And the IC50 (Histone deacetylase 11)?
**A.** > 200 µM

**Q.** What about the IC50 (Histone deacetylase 1) of the same compound?
**A.** > 200 µM

**Q.** And the IC50 (Histone deacetylase 9)?
**A.** > 200 µM

**Q.** What about the IC50 [4] of the same compound?
**A.** > 200 µM

**Q.** And the Activity (BXPC-3)?
**A.** Dose-dependent effect

**Q.** And the ΔTm [5]?
**A.** 1.88 °C

**Q.** What about the IC50 (Histone deacetylase 8) of the same compound?
**A.** > 200 µM

**Q.** And the IC50 (Histone deacetylase 5)?
**A.** > 200 µM

**Q.** What about the IC50 (Histone deacetylase 4) of the same compound?
**A.** > 200 µM

**Q.** And the Activity [6]?
**A.** Non-Toxic
